Only some compounds are listed: those with a hit (about 1% of all), similar ones and a draw of the others.
FXN GAA850 act = increases GAA850 frataxin promoter reporter activity | HEK293 lucGAA850 FXN promoter luciferase reporter, 24 h; percent of 10 µM SAHA response | activation, % at 6 µM | hit rate 0.56% among 360,000 | AID 540364;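 active = activation above the average of all compounds screened plus 3 SD, cutoff fixed separately per campaign, cut at about 7.5% in these data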;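 note: 0% = DMSO wells and 100% = 10 µM SAHA wells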
XiGFP reactiv = X-chromosome reactivation activator. hit rate 0.055% among 360,000. AID 743238. activation, % at 7.58 µM. XiGFP mouse fibroblasts, % GFP-positive cells imaging, 3 d; cells co-treated with 5-aza-dC sensitizer; scaled so ellipticine positive control = 100%;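 active = mean normalized replicate activation at least 10% and every replicate at or above 10%; inconclusive = only one of the two criteria met; inactive = mean below 10% and not all replicates reach 10%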;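 note: 0% = median of on-plate neutral control wells and 100% = ellipticine 6 µM median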
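assay system = SV40-immortalized XiGFP fibroblast cells, line 68-5-11 | buffer or medium = DMEM plus 5-aza-dC sensitizer | doses = single-point pinned compound dosing | times = 3-day compound exposure, then 15 min fixation at room temperature | benchmarks = positive control ellipticine, 6 µM final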
CaV13 FRET inh = Disruptors of the CACNA1D IQ motif to Ca2+-dependent inactivation inhibitor domain association, primary screening, Förster resonance energy transfer in intact living …; hit rate 0.098% among 340,000; HEK cells, CFP/YFP FRET ICDI-IQ, plate reader, 10 min; percent FRET-ratio fall versus neutral wells; AID 743397; inhibition, % at 12.3 µM;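 active = mean replicate inhibition of at least 30% and at least 1% of replicates passing that level; inconclusive = only one of the two criteria is met; inactive = neither criterion is met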;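 note: 0% = median of the neutral control wells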
GSIS activator = GLuc luminescence reporter in INS-1E cells, primary screen for activators of glucose-dependent secretion of insulin; INS-1E GLuc reporter insulin secretion, 2-3 h; AID 743287; hit rate 0.61% among 370,000; activation, % at 16.6 µM;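 active = lowest replicate activation of at least 40%, so every replicate reaches that level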;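 note: 0% = median of neutral control wells and 100% = median of IBMX positive control wells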
* marks the source's active call; other numbers are inactive results.

Results for COc1cc2c(cc1OC)C(CSc1ccccc1C(=O)O)=NC(C)(C)C2 ?
FXN GAA850 act: 6; XiGFP reactiv: 0; CaV13 FRET inh: -5; GSIS activator: 41*

How did COc1cc2c(cc1OC)C1=C(C#N)CCC(=NC(=O)c3ccco3)N1CC2 do in these assays?
FXN GAA850 act: 7; XiGFP reactiv: 0; CaV13 FRET inh: -6; GSIS activator: 75*

Results for CCCCOC(=O)c1cc(=O)[nH]c2ccccc12 ?
FXN GAA850 act: 2; CaV13 FRET inh: -8; GSIS activator: 58*

What do the screens show for `O=C(CN1C(=O)NC(Cc2c[nH]c3ccccc23)C1=O)NCCc1ccccc1` (configuration not stated)?
FXN GAA850 act: 1; XiGFP reactiv: 0; CaV13 FRET inh: -14; GSIS activator: 103*

What do the screens show for `CN(C)CC(=O)N1CC2(C1)[C@@H](c1ccccc1)[C@H](CO)N2C(=O)C1CC1`?
XiGFP reactiv: inconclusive; GSIS activator: -9

How did COc1ccc(C2=Nn3c(nnc3-c3ccccc3OC)SC2)cc1OC1CCOC1 (configuration not stated) do in these assays?
FXN GAA850 act: -2; XiGFP reactiv: 1; CaV13 FRET inh: -6; GSIS activator: 56*

What do the screens show for `CN1CCCCC(NC(=O)c2ccccc2)C1=O` (configuration not stated)?
XiGFP reactiv: 0; CaV13 FRET inh: -2; GSIS activator: 117*

How did CN1CCN(C(=O)C[C@H]2CC[C@@H]3[C@@H](COc4ccc(NC(=O)c5ccc(F)c(F)c5)cc4C(=O)N3C)O2)CC1 do in these assays?
XiGFP reactiv: 0; GSIS activator: -6

How did CCOc1ccc(NC(=O)[C@@H](NC(=O)OCc2ccccc2)[C@@H](C)CC)cc1 do in these assays?
FXN GAA850 act: -1; XiGFP reactiv: 0; CaV13 FRET inh: -3; GSIS activator: 49*

Results for O=C(Nc1nnc(-c2ccccc2SCc2ccccc2F)s1)Nc1ccccc1F ?
FXN GAA850 act: 2; GSIS activator: 61*

How did CC1(C(=O)NCc2cccc(C(F)(F)F)c2)CCN1Cc1cc2ccccc2o1 (configuration not stated) do in these assays?
FXN GAA850 act: 1; XiGFP reactiv: 0; CaV13 FRET inh: -6

Results for CCc1ccc(C(=O)COC(=O)C(Cc2ccccc2)NC(=O)c2ccc(Cl)cc2)cc1 (configuration not stated) ?
FXN GAA850 act: -1; CaV13 FRET inh: -6

What do the screens show for `CNC[C@H]1Oc2ccc(NS(=O)(=O)c3ccc(F)cc3)cc2CC(=O)N([C@H](C)CO)C[C@@H]1C`?
XiGFP reactiv: -1; GSIS activator: 7

How did N=c1c(C(=O)NCc2ccco2)cc2c(=O)n3ccccc3nc2n1Cc1ccc(Cl)cc1 do in these assays?
FXN GAA850 act: -1; CaV13 FRET inh: 5; GSIS activator: 11

How did C[C@@H]1CN([C@@H](C)CO)C(=O)c2cc(NS(=O)(=O)c3cccs3)ccc2O[C@@H](C)CCCCO[C@@H]1CN(C)C(=O)Nc1ccccc1 do in these assays?
XiGFP reactiv: 0; GSIS activator: -23

What do the screens show for `COc1cccc(CN2[C@@H]3CNC[C@H]2C3c2ccc(/C=C/c3ccccc3)cc2)c1` (some centres not stated)?
XiGFP reactiv: 0; GSIS activator: -6

Results for CC(C)c1ccc(OCC(=O)NC(C)c2ccccc2)cc1 (configuration not stated) ?
FXN GAA850 act: 0; XiGFP reactiv: 0; CaV13 FRET inh: -19

What do the screens show for `O=[N+]([O-])c1cnn2cc(Br)cnc12`?
FXN GAA850 act: 0; XiGFP reactiv: 0; CaV13 FRET inh: 0; GSIS activator: 45*

Results for C[C@@H]1CN([C@@H](C)CO)S(=O)(=O)c2ccc(C#CC3CC3)cc2O[C@@H]1CN(C)C(=O)c1ccccn1 ?
XiGFP reactiv: -1; GSIS activator: -14

How did COc1ccc(C(=O)c2ccc(Br)cc2)cc1 do in these assays?
FXN GAA850 act: 6; CaV13 FRET inh: -3; GSIS activator: 84*

How did CC(Oc1ccccc1Cl)C(=O)Nc1ccc(S(=O)(=O)Nc2nccs2)cc1 (configuration not stated) do in these assays?
FXN GAA850 act: 0; XiGFP reactiv: 0; CaV13 FRET inh: -6; GSIS activator: 87*

Results for NCC[C@H]1CC[C@H](NC(=O)c2ccccc2F)[C@H](CO)O1 ?
XiGFP reactiv: 0; GSIS activator: -1

What do the screens show for `O=c1[nH]nc(-c2cccs2)c2ccccc12`?
FXN GAA850 act: 6; XiGFP reactiv: 0; CaV13 FRET inh: -3; GSIS activator: 172*

What do the screens show for `COc1ccc(CN(C)C(=O)c2cc(-c3ccc(OC)c(OC)c3)nc3ccccc23)c(OC)c1`?
FXN GAA850 act: 0; XiGFP reactiv: 0; CaV13 FRET inh: -8; GSIS activator: 58*

What do the screens show for `O=C(N/N=C/c1ccncc1)c1cc(-c2ccc(Br)s2)[nH]n1`?
FXN GAA850 act: 4; XiGFP reactiv: 0; CaV13 FRET inh: -4; GSIS activator: 43*

Results for CC(C)Cn1c(SCC(=O)Nc2ccc3[nH]c(=O)[nH]c3c2)nc2ccccc2c1=O ?
FXN GAA850 act: 2; XiGFP reactiv: 0; CaV13 FRET inh: -6; GSIS activator: 45*

What do the screens show for `Cc1cc(C(=O)Nc2cccc3c2O[C@H](CN(C)C(=O)Nc2ccc(F)cc2)[C@H](C)CN([C@@H](C)CO)C3=O)n(C)n1`?
XiGFP reactiv: 0; GSIS activator: 4

How did O=C(COc1nncc2ccccc12)NCC(F)(F)F do in these assays?
FXN GAA850 act: 1; XiGFP reactiv: 0; CaV13 FRET inh: -3; GSIS activator: 44*

Results for O=C(NCc1ccccn1)c1coc(=O)c(Br)c1 ?
FXN GAA850 act: -1; CaV13 FRET inh: -6; GSIS activator: 102*

Results for COC(=O)C1=C(C)N(Cc2ccccc2C(F)(F)F)C(=NCc2ccccc2)NC1c1ccc(C(F)(F)F)cc1 (configuration not stated) ?
XiGFP reactiv: 0; CaV13 FRET inh: -12

What do the screens show for `C[C@H](NC(=O)C[C@@H]1C=C[C@H](NC(=O)C2CCOCC2)[C@@H](CO)O1)c1ccccc1`?
XiGFP reactiv: 0; GSIS activator: -3

How did CN1CCN(CC(=O)Nc2c(C(=O)C3CC3)oc3ccccc23)CC1 do in these assays?
FXN GAA850 act: 0; CaV13 FRET inh: -4

Results for O=C(O)c1cccc(Nc2nc(-c3cc4ccccc4oc3=O)cs2)c1 ?
FXN GAA850 act: 4; XiGFP reactiv: 0; CaV13 FRET inh: 77*; GSIS activator: 16

How did CSc1ccc(Cn2c(C)c(C(=O)NCCC#N)sc2=O)cc1 do in these assays?
FXN GAA850 act: 2; XiGFP reactiv: 2; CaV13 FRET inh: 34*; GSIS activator: 4

Results for Cc1cc(C)nc(SCC(=O)Nc2ccc(S(=O)(=O)Nc3onc(C)c3C)cc2)n1 ?
FXN GAA850 act: -1; XiGFP reactiv: 0; CaV13 FRET inh: 80*; GSIS activator: 4

How did CNC[C@H]1Oc2c(NS(=O)(=O)c3ccc(C)cc3)cccc2C(=O)N([C@H](C)CO)C[C@H]1C do in these assays?
XiGFP reactiv: -1; GSIS activator: 17

What do the screens show for `CN1CCc2c(C#N)c(N3CCCCC3)nc(NCc3ccccc3)c2C1`?
FXN GAA850 act: -1; CaV13 FRET inh: -9

Screening data deposited in PubChem by several laboratories.
